In ChEMBL document CHEMBL4513216, “Probing the Open Global Health Chemical Diversity Library for Multistage-Active Starting Points for Next-Generation Antimalarials” (ACS Infect Dis, 2020) one finds cytotoxicity data, which are given here for 95 compounds.

The series can be described thus: Toxicity liver stage against HepG2, at 10uM. In kind it is cell-based. Details: test concentration 10 uM, cell line HepG2-A16-CD81EGFP. The settings on record: human, HepG2-A16-CD81EGFP cells; read-out: INHIBITION
Put shortly:
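Uninfected HepG2-A16-CD81EGFP cells, 3 × 10^3 per well, 1536-well, plated on prespotted compound at 10 μM final, parasite-free screening media added to match infected plates; puromycin 10 μM positive, DMSO 0.5% negative; run in parallel with 48 h PbLuc assay at 37 °C, 5% CO2; viability by CellTiter-Glo luminescence, normalized to controls.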
On to `c1cc(CNCC2CNc3ccnn3C2)cc(Cn2cccn2)c1` (stereo not given), for which the cytotoxicity at 10 µM is -19%.
Then `CCS(=O)(=O)N1CCOC2(CCCN(c3ncc(F)cn3)C2)C1` (stereo not given), with 5.86%; and `CCc1noc(C(C)N2CCN(S(=O)(=O)N3CCCC3)CC2)n1` (stereo not given), with -0.252%; and `CN(C)c1ccc(NC(=O)NCC2CCOC2)cn1` (stereo not given), with -6.8%.
The figure for `NCC(=O)N1CCCC(c2cncc(Nc3ncccn3)n2)C1` (stereo not given) is 0.848%; for `CC(C)(C)OC(=O)NC1(c2noc(-c3ccoc3)n2)CCC1` it is 3.12%; for `O=C(c1cnccn1)N1CCO[C@H]2[C@H](OCc3cccnc3)CC[C@@H]21` it is -9.45%.
The figure for `CC(C)NC(=O)C1CN(Cc2ccc(F)cc2)CC12CCOCC2` (stereo not given) is 3.86%.
`Cc1cnn(C2CCCN(C(=O)c3cc(-c4cccs4)n[nH]3)C2)c1` (stereo not given): the cytotoxicity at 10 µM was -7.83%.
Then `Cc1cccc(C2CCCN(S(=O)(=O)c3cccnc3)C2)n1` (stereo not given), with 4.05%.
For the compound `O=C(CCSc1ccccc1)NCC1CCN(Cc2ccsc2)CC1`, the cytotoxicity at 10 µM is -6.93%.
The figure for `CCN1CC2(CCC1=O)CCN(Cc1cscn1)CC2` is 2.48%; for `COc1ccc(CNC(=O)c2nn(C)c3c2CS(=O)(=O)CC3)cc1` it is 8.52%.
The figure for `CCOC(=O)NCCC(=O)NC(C)(C)c1ccc2c(c1)OCCO2` is -0.418%; for `CN1CCN(CC(=O)NCc2ccco2)Cc2ccccc21` it is -3.81%; for `COc1ccc(CN2CCN(S(=O)(=O)c3cc(C(=O)O)cs3)CC2)cc1` it is 2.03%.
Then `CC(=O)NC[C@H]1COCc2nc3c(C)cccc3n21`, with 8.65%; and `O=C(NCCOCCO)[C@@]12CNC[C@@H]1CN(C1CCCC1)C2`, with -16.4%; and `CC(C)CN1CCCC1c1ccc(C(=O)Nc2cccnc2)s1` (stereo not given), with -6.79%.
On to `CCS(=O)(=O)c1ncc(CN2CCSCC2)n1CCc1ccccc1`, for which the cytotoxicity at 10 µM was -1.95%.
Turning to `CC(C)N(Cc1ccccc1)C(=O)NCCNC(=O)c1cccnc1`, the cytotoxicity at 10 µM was -1.66%.
Consider `COc1cccc(C2SCC(=O)Nc3ccsc32)c1` (stereo not given), for which the cytotoxicity at 10 µM is 2.77%.
For the compound `CCc1ccccc1CNC(=O)CNCC(F)(F)F`, the cytotoxicity at 10 µM was 10.6%.
The figure for `Cc1noc(C)c1S(=O)(=O)N1CCC(Oc2ccccn2)CC1` is 0.67%.
Then `Cc1noc(C2CCCN(Cn3cc(Br)cn3)C2)n1` (stereo not given), with -3.67%; and `CCNC(=O)NC(=O)CN1CCOC(c2ccccc2Cl)C1` (stereo not given), with 6.58%; and `O=C(NC[C@H]1CCCC[C@H]1O)c1cccc2[nH]c(-c3cccs3)nc12`, with -6.95%.
The figure for `CSc1cccc(CNC(=O)C2CC(=O)N(C3CC3)C2)c1` (stereo not given) is -12.3%.
Consider `Cc1nc(COCC2CN(C(=O)N(C)C)Cc3nccn3C2)cs1` (stereo not given), for which the cytotoxicity at 10 µM came out at 4.48%.
Then `c1cncc(CNc2ccc3nc(C4CCNCC4)nn3c2)c1`, with -108%; and `Cc1cc2nccc(C3CCN(C(=O)c4ccccc4F)CC3)n2n1`, with 1.16%.
Then `Cc1ccsc1CN(Cc1ccccn1)CC(C)C`, with -13.4%; and `CNC(=O)[C@H]1C[C@@H]2CN(C(=O)c3ccoc3)C[C@@H]2N1S(C)(=O)=O`, with -3.88%.
For `CCC(NC(=O)C1CCN(S(C)(=O)=O)CC1)c1ccc(C)cc1` (stereo not given), the cytotoxicity at 10 µM was -5.85%.
`CNC(=O)C1(C)CCCN1Cc1cnn(C)c1C` (stereo not given): the cytotoxicity at 10 µM stood at 5.45%.
Then `O=C(CC1[C@H]2CN(Cc3ccncc3)C[C@@H]12)N1CCCC1` (stereo not given in full), with 2.58%; and `O=C(Nc1nncs1)N(Cc1cccc(O)c1)C1CC1`, with 4.14%.
The figure for `CN(C)C(=O)CN1CCC2(CCN(C(=O)N3CCCC3)CC2)C1=O` is 2.7%; for `Cc1ccc(CN2Cc3nnn(C)c3C(COCC3CC3)C2)s1` (stereo not given) it is 4.27%; for `Cc1cc(N(C)CCCn2cccn2)nc(-c2cccnc2)n1` it is 16.3%.
Then `O=C(Nc1nc[nH]n1)c1cc(-c2ccc(F)cc2)n[nH]1`, with -5.4%; and `CC(C)CN1C[C@@H]2CN(C(=O)c3cccn3C)C[C@@H]2C1=O`, with -111%.
With `O=C(c1cnccn1)N1CCCC2(COCCN(CC3CC3)C2)C1` (stereo not given), the cytotoxicity at 10 µM was 1.39%.
The figure for `CCc1nc(C)sc1CN1CC[C@](O)(CC)[C@H](O)C1` is -5.61%; for `c1ccc(C2CN(C3CC3)CC3(CCN(Cc4ncc[nH]4)CC3)C2)cc1` (stereo not given) it is 7.31%; for `CS(=O)(=O)c1ccc(C(=O)N2CCCC(n3ccnc3)C2)cc1` (stereo not given) it is -19.4%.
Then `CCN(CC1CCCO1)C(=O)Nc1cc(C(=O)OC)ccc1F` (stereo not given), with -4.77%; and `CSc1ccc(CN(CCO)C(=O)CCOc2ccccc2)cc1`, with 2.08%; and `COc1ccccc1Oc1ncccc1CNC(=O)[C@@H](N)[C@@H](C)O`, with -6.29%.
The figure for `CC(C)CN1CCC(NC(=O)c2ccc(Cl)cc2Cl)CC1` is -8.33%; for `CC(C)Oc1ccc(CN2CCCC(N3CCCC3)C2)cc1CO` (stereo not given) it is 0.271%; for `Cc1cc(C)n(CC2CCCN2C(=O)c2cccc3c2OCCO3)n1` (stereo not given) it is -11.8%.
Regarding `CC(C)n1cc(S(=O)(=O)N2CCCC(N3CCCCC3)C2)cn1` (stereo not given), the cytotoxicity at 10 µM amounted to 2.78%.
In the case of `Cc1nc2cc(=O)[nH]n2c(C)c1CNC(=O)C(C)Cc1ccccc1` (stereo not given), the cytotoxicity at 10 µM was -7.27%.
`O=C(c1ccc(F)c(F)c1)N1CCCC1CN1CCCC1` (stereo not given): the cytotoxicity at 10 µM was 2.92%.
The figure for `CCc1noc(C)c1C(=O)N1CCCC(n2nc(C)nc2C)C1` (stereo not given) is -7.01%; for `CC(C)OC(=O)c1ccc(Cl)c(NC(=O)NCCN2CCOCC2)c1` it is -54.4%; for `COc1ccc(-c2csc3c2c(N)nc(=O)n3CC(N)=O)cc1` it is -42.2%.
Then `Nc1ncccc1CN1C[C@@H](C(=O)O)[C@H](c2cccc(F)c2)C1`, with -11.1%; and `Cc1cccc(NC(=O)NC2CCC3(C2)OCCO3)c1Cl` (stereo not given), with 10.6%.
The figure for `Cc1ccc(C(=O)Nc2ccc(N(C)C)nc2)n1C` is -9.38%.
`O=C(c1ccco1)N1CCN(Cc2nc(C3CC3)no2)CC1`: the cytotoxicity at 10 µM was determined as 5.21%.
The figure for `CCCC(=O)NCc1cc(Br)c(OC)c(OC)c1` is 1.11%; for `O=S(=O)(CCOc1ccc(F)cc1)Nc1cnn(CC(F)F)c1` it is -4.87%.
Regarding `COc1ccc(F)cc1CN(CC(N)=O)C(C)C`, the cytotoxicity at 10 µM is -1.68%.
Then `CC1(C)Cc2c(cnn2-c2ccccc2)C(NC2CCSCC2)C1` (stereo not given), with -186%; and `Cc1nc2n(n1)CC(Nc1nc(-c3ccccc3)no1)CC2` (stereo not given), with 0.658%.
The figure for `O=C(NCc1cn2c(n1)CN(Cc1nccs1)CC2)C1CCC1` is 4.61%.
Then `O=C(NC1CCCC1)c1nc2c(o1)CN(CCO)C2`, with 13.2%; and `CN(Cc1ncnn1C)C(=O)Nc1ccc(OC(F)F)cc1`, with -0.778%; and `CCOC(=O)N1CCC2(CCNC2)C1` (stereo not given), with 2.14%.
Regarding `O=C(c1cc2ccccc2o1)N1CCN(Cn2cc(Cl)cn2)CC1`, the cytotoxicity at 10 µM amounted to 9.31%.
For `O=C(C1CCCC1)N1CC2(CCCN(C3COC3)C2)Cc2ccccc21` (stereo not given), the cytotoxicity at 10 µM came to 9.96%.
The figure for `CC(=O)Nc1nc(CN2CCCC2Cn2cncn2)cs1` (stereo not given) is 0.222%.
As for `CCN1C(=O)CCC12CCN(S(=O)(=O)c1ccc(C#N)cc1)CC2`, the cytotoxicity at 10 µM came out at 1.82%.
Then `CC(C)C(=O)N1CCN(S(=O)(=O)C2CC2)CC2(CC(=O)N(C)C2)C1` (stereo not given), with 8.4%; and `CCC[C@@H]1CN(Cc2cnc3c(S(C)(=O)=O)cnn3c2)C[C@H]1N(C)C`, with -2.12%.
Turning to `CCOCc1nc(-c2ccc(F)cc2Cl)n(C)n1`, the cytotoxicity at 10 µM is -10.2%.
For the compound `CCN1C[C@H]2[C@@H](C1)N(c1ncc(F)cn1)CC[C@H]2OC`, the cytotoxicity at 10 µM was 3.5%.
The figure for `O=C(c1cnccn1)N1C[C@@H]2[C@@H](C1)OCC(=O)N2CC1CCCC1` is 1.58%; for `CCN(CC)C(=O)Cn1c(-c2ccc(Cl)cc2)nc(C)c(CCO)c1=O` it is 2.62%.
The figure for `Cc1cc(N2CCCN(CCc3ccccc3)CC2)ccn1` is -3.67%; for `CCNC(=O)c1sccc1N(C)S(=O)(=O)c1ccc(Cl)cc1` it is 10.8%; for `Cc1nc(N2CCCC2)nc(C)c1NC(=O)c1ccco1` it is -7.7%.
The figure for `Cc1occc1C(=O)N1CCCC(c2nncn2C)C1` (stereo not given) is -16%; for `CCN(CC)Cc1ccc(C(=O)NC2CCc3cc(F)ccc32)o1` (stereo not given) it is -9.03%; for `O=C(N[C@@H]1CCN(c2nccc3ccccc23)C[C@H]1O)c1cnccn1` it is -6.71%.
As to `CC(=O)Nc1ccc(Cl)c(C(=O)N(C)C(C)c2ccncn2)c1` (stereo not given), the cytotoxicity at 10 µM is -42.6%.
The figure for `COC(=O)[C@H]1C[C@@H](O)CCN1S(=O)(=O)c1ccc(F)cc1F` is -3.01%; for `O=C1CO[C@@H]2CN(CC3CC3)C[C@H]2N1Cc1cccc(F)c1` it is -69.9%.
The figure for `COc1ccccc1CN1C[C@@H](F)[C@@H](OCc2nc3cnccc3[nH]2)C1` is -6.66%.
Then `CCOc1ccc(CN2CCCC(c3nn(C)c(=O)n3CC)C2)cn1` (stereo not given), with -2.85%; and `Cc1ccc(-c2nc(CN3CCn4c(nnc4C4CC4)C3)co2)c(C)c1`, with -24.7%; and `Cc1ccc(-c2nnc(CCC(=O)N3CCCC3c3ccc[nH]3)o2)cc1` (stereo not given), with -1.31%.
Take `Cc1ccoc1C(=O)N1CC[C@H]2[C@H](C[C@@H](CN3CCCC3)N2C)C1`: the cytotoxicity at 10 µM amounted to 4.42%.
